Assay results taken from ChEMBL document CHEMBL1121581, “4-Piperazinyl-10H-thieno[2,3-b][1,5]benzodiazepines as potential neuroleptics” (J Med Chem, 1980).

Assays:
Rattus norvegicus [1] = assay: Compound was assessed for its ability to block a conditioned avoidance response; Dose administered perorally is 25 mg/kg; no significant effect (0-25%block); assay type: functional; conditions: route oral
How it was run: (§1)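 Lilly Wistar rats (120–130 g) trained in a shuttle box to cross on a 5-s buzzer, with mild shock if no response within 1 s of buzzer end. Only rats with a high conditioned response were used. Groups of five were dosed orally 1 h 50 min before the session, then habituated 10 min and tested 20 min. Shocks were scored as % of stimuli and graded 0–5.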

[2] = Lethal dose in mice after perorla administration; assay type: toxicity, organism-based; conditions: mouse, in vivo, po
Mus musculus = assay: Hypothermia in mice after peroral administration; assay type: functional
Rattus norvegicus [3] = assay: Ability to block a conditioned avoidance response; Dose administered perorally is 50 mg/kg.; assay type: functional; conditions: route oral; how it was run: as §1
Rattus norvegicus [4] = assay: Compound was assessed for its ability to block a conditioned avoidance response; Dose administered perorally is 10 mg/kg; no significant effect (0-25%block); assay type: functional; conditions: route oral; how it was run: as §1
Rattus norvegicus [5] = assay: Compound was assessed for its ability to block a conditioned avoidance response; Dose administered perorally is 50 mg/kg; 76-99%block; assay type: functional; conditions: route oral; how it was run: as §1
Rattus norvegicus [6] = assay: Compound was assessed for its ability to produce catalepsy in rats; Dose administered perorally is 50 mg/kg; Group score is 8-15; assay type: functional; conditions: route oral
How it was run: (§2)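 Groups of eight Lilly Wistar rats (180–190 g) were dosed orally, then checked at 0.5, 1, 1.5, 2, 3, 4 and 5 h. Front paws were placed on a 1.5-cm rod 7 cm above the table, and hold time was recorded up to 20 min. Each rat was scored 0–5 and its maximum scores were summed per group (maximum 40), then graded 0–4.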

Rattus norvegicus [7] = assay: Compound was assessed for its ability to produce catalepsy in rats; Dose administered perorally is 8 mg/kg; Group score is 4-7; assay type: functional; conditions: route oral; how it was run: as §2
Rattus norvegicus [8] = assay: Compound was assessed for its ability to block a conditioned avoidance response; Dose administered perorally is 8 mg/kg; 31-50%block; assay type: functional; conditions: route oral; how it was run: as §1
Rattus norvegicus [9] = assay: Compound was assessed for its ability to produce catalepsy in rats; Dose administered perorally is 50 mg/kg; Group score is 4-7; assay type: functional; conditions: route oral; how it was run: as §2
Rattus norvegicus [10] = assay: Compound was assessed for its ability to produce catalepsy in rats; Dose administered perorally is 50 mg/kg; Group score is 0-3; assay type: functional; conditions: route oral; how it was run: as §2
Rattus norvegicus [11] = assay: Compound was assessed for its ability to block a conditioned avoidance response; Dose administered intraperitoneally is 50 mg/kg; no significant effect (0-25%block); assay type: functional; conditions: route intraperitoneal
Rattus norvegicus [12] = assay: Compound was assessed for its ability to produce catalepsy in rats; Dose administered perorally is 20 mg/kg; Group score is 8-15; assay type: functional; conditions: route oral; how it was run: as §2
Rattus norvegicus [13] = assay: Compound was assessed for its ability to block a conditioned avoidance response; Dose administered perorally is 20 mg/kg; 76-99%block; assay type: functional; conditions: route oral; how it was run: as §1
Rattus norvegicus [14] = assay: Compound was assessed for its ability to produce catalepsy in rats; Dose administered perorally is 10 mg/kg; Group score is 4-7; assay type: functional; conditions: route oral; how it was run: as §2
Rattus norvegicus [15] = assay: Compound was assessed for its ability to block a conditioned avoidance response; Dose administered perorally is 10 mg/kg; 31-50%block; assay type: functional; conditions: route oral; how it was run: as §1
Rattus norvegicus [16] = assay: Compound was assessed for its ability to block a conditioned avoidance response; Dose administered perorally is 50 mg/kg; 26-30%block; assay type: functional; conditions: route oral; how it was run: as §1
Rattus norvegicus [17] = assay: Compound was assessed for its ability to block a conditioned avoidance response; Dose administered perorally is 40 mg/kg; 26-30%block; assay type: functional; conditions: route oral; how it was run: as §1
Rattus norvegicus [18] = assay: Compound was assessed for its ability to block a conditioned avoidance response; Dose administered perorally is 10 mg/kg; 51-75%block; assay type: functional; conditions: route oral; how it was run: as §1

| SMILES | LD50 [2] [mg/kg] | EDmin (Mus musculus) [mg/kg] | Activity (Rattus norvegicus [3]) | other results |
| --- | --- | --- | --- | --- |
| Cc1csc2c1C(N1CCN(C)CC1)=Nc1cc(F)ccc1N2 | > 200 | 25 | – | Activity (Rattus norvegicus [1]): 0 |
| CN1CCN(C2=Nc3cc(F)ccc3Nc3sc4c(c32)CCCC4)CC1 | > 400 | 100 | 0 | – |
| CCCN1CCN(C2=Nc3cc(F)ccc3Nc3sc(CC)cc32)CC1 | > 100 | 6.25 | – | Activity (Rattus norvegicus [4]): 0 |
| CCc1cc2c(s1)Nc1ccccc1N=C2N1CCN(Cc2ccccc2)CC1 | > 400 | 200 | – | Activity (Rattus norvegicus [5]): 4; Activity (Rattus norvegicus [6]): 2 |
| CCc1cc2c(s1)Nc1ccc([N+](=O)[O-])cc1N=C2N1CCN(C)CC1 | > 400 | 50 | – | Activity (Rattus norvegicus [1]): 0 |
| CCc1cc2c(s1)Nc1ccc(Cl)cc1N=C2N1CCN(C)CC1 | 50 | 6.25 | – | Activity (Rattus norvegicus [7]): 1; Activity (Rattus norvegicus [8]): 2 |
| CC(O)c1cc2c(s1)Nc1ccc(F)cc1N=C2N1CCN(C)CC1 (configuration not stated) | > 400 | 25 | – | Activity (Rattus norvegicus [5]): 4; Activity (Rattus norvegicus [9]): 1 |
| CCc1cc2c(s1)Nc1ccc(F)cc1N=C2N1CCN(Cc2ccc(Cl)cc2)CC1 | > 400 | >400 | 0 | Activity (Rattus norvegicus [10]): 0 |
| CCCCCCc1cc2c(s1)Nc1ccc(F)cc1N=C2N1CCN(C)CC1 | > 400 | 100 | 0 | – |
| CCOC(=O)N1CCN(C2=Nc3ccccc3Nc3sc(CC)cc32)CC1 | > 400 | 50 | 0 | – |
| CCc1cc2c(s1)Nc1ccc(F)cc1N=C2N1CCN(c2cccc(C(F)(F)F)c2)CC1 | 400 | >400 | – | Activity (Rattus norvegicus [11]): 0 |
| CCc1cc2c(s1)Nc1ccccc1N=C2N1CCN(CCO)CC1 | > 400 | 25 | – | Activity (Rattus norvegicus [12]): 2; Activity (Rattus norvegicus [13]): 4 |
| CCc1cc2c(s1)Nc1ccc(F)cc1N=C2NCCO | > 800 | 200 | 0 | Activity (Rattus norvegicus [10]): 0 |
| CCc1cc2c(s1)Nc1ccc(F)cc1N=C2NCCN1CCN(c2ccccc2)CC1 | > 800 | >400 | 0 | Activity (Rattus norvegicus [10]): 0 |
| CN1CCN(C2=Nc3ccccc3Nc3sc(C(C)(C)C)cc32)CC1 | 400 | 12.5 | – | Activity (Rattus norvegicus [4]): 0 |
| CCc1cc2c(s1)Nc1ccc(F)cc1N=C2NCCCN1CCOCC1 | 800 | 400 | – | Activity (Rattus norvegicus [11]): 0 |
| CCOC(=O)N1CCN(C2=Nc3cc(F)ccc3Nc3sc(C)cc32)CC1 | > 400 | >400 | 0 | – |
| CCc1cc2c(s1)Nc1ccc(F)cc1N=C2N1CCCCC1 | > 200 | 12.5 | 0 | – |
| CCc1cc2c(s1)Nc1ccc(F)cc1N=C2N1CCN(C)CC1.O=C(O)/C=C\C(=O)O | 200 | 6.25 | – | Activity (Rattus norvegicus [7]): 1; Activity (Rattus norvegicus [8]): 2 |
| CCc1cc2c(s1)Nc1ccc(F)cc1N=C2N1CCN(c2ccccc2)CC1 | > 400 | >400 | – | Activity (Rattus norvegicus [11]): 0 |

| SMILES | LD50 [2] [mg/kg] | EDmin (Mus musculus) [mg/kg] | Activity (Rattus norvegicus [3]) | other results |
| --- | --- | --- | --- | --- |
| CCc1cc2c(s1)Nc1ccc(F)cc1N=C2N1CCN(CCO)CC1 | 400 | 50 | – | Activity (Rattus norvegicus [13]): 4; Activity (Rattus norvegicus [14]): 1 |
| CCc1cc2c(s1)Nc1ccccc1N=C2N1CCN(CC)CC1 | 200 | 50 | – | Activity (Rattus norvegicus [15]): 2; Activity (Rattus norvegicus [14]): 1 |
| CCc1cc2c(s1)Nc1ccc(Cl)cc1N=C2N1CCNCC1 | > 400 | 50 | 0 | Activity (Rattus norvegicus [10]): 0 |
| CCc1cc2c(s1)Nc1ccc(S(C)(=O)=O)cc1N=C2N1CCN(C)CC1 | > 400 | >400 | 0 | – |
| CCCN1CCN(C2=Nc3ccccc3Nc3sc(CC)cc32)CC1 | > 200 | 25 | – | Activity (Rattus norvegicus [12]): 2; Activity (Rattus norvegicus [4]): 0 |
| CN1CCN(C2=Nc3cc(F)ccc3Nc3sc(-c4ccccc4)cc32)CC1 | > 400 | 50 | 0 | Activity (Rattus norvegicus [10]): 0 |
| CCc1cc2c(s1)Nc1ccc(Cl)cc1C(N1CCN(C)CC1)=N2 | > 100 | 50 | 0 | – |
| CCc1cc2c(s1)Nc1cc(F)cc(F)c1N=C2N1CCN(C)CC1 | 600 | 25 | – | Activity (Rattus norvegicus [16]): 1; Activity (Rattus norvegicus [9]): 1 |
| CC(=O)c1cc2c(s1)Nc1ccccc1C(N1CCN(C)CC1)=N2 | > 400 | 200 | – | Activity (Rattus norvegicus [17]): 1 |
| Cc1cc2c(s1)Nc1ccc(F)cc1N=C2N1CCNCC1 | 400 | 100 | – | Activity (Rattus norvegicus [16]): 1 |
| CCc1cc2c(s1)Nc1ccc(SC)cc1N=C2N1CCN(C)CC1 | > 200 | 100 | 0 | – |
| CCc1cc2c(s1)Nc1ccc(F)cc1N=C2N1CCN(c2cccc(Cl)c2)CC1 | > 400 | >400 | – | Activity (Rattus norvegicus [11]): 0 |
| CCOC(=O)N1CCN(C2=Nc3cc(F)ccc3Nc3sc(CC)cc32)CC1 | > 800 | 100 | 0 | Activity (Rattus norvegicus [10]): 0 |
| CCc1cc2c(s1)Nc1ccc(F)cc1N=C2N1CCOCC1 | > 400 | >400 | 0 | – |
| CCc1cc2c(s1)Nc1ccccc1N=C2N1CCNCC1 | 800 | 100 | 0 | – |
| CCc1cc2c(s1)Nc1ccc(S(=O)(=O)N(C)C)cc1N=C2N1CCN(C)CC1 | > 800 | >800 | 0 | – |
| CCc1cc2c(s1)Nc1ccccc1C(N1CCN(C)CC1)=N2 | > 200 | 100 | – | Activity (Rattus norvegicus [1]): 0 |
| CCc1cc2c(s1)Nc1ccc(F)cc1N=C2NCCN1CCOCC1 | 400 | 200 | – | Activity (Rattus norvegicus [11]): 0 |
| CN(C)CCCN1c2ccccc2Sc2ccc(Cl)cc21 [CHLORPROMAZINE] | 400 | 6.25 | – | Activity (Rattus norvegicus [18]): 3; Activity (Rattus norvegicus [14]): 1 |
| OCCN1CCN(CC/C=C2\c3ccccc3Sc3ccc(C(F)(F)F)cc32)CC1 [E-FLUPENTIXOL] | > 400 | >400 | – | Activity (Rattus norvegicus [16]): 1; Activity (Rattus norvegicus [10]): 0 |
